According to PubChem BioAssay AID488992 (Sanford-Burnham Center for Chemical Genomics, 2010):
Activity calls are given as the source filed them.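 How the source made its calls: active means IC50 below 20 µM; inactive means the rest.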

biological target: Apelin receptor (Homo sapiens) (UniProt P35414); assay: apelin receptor inhibitor analogs – cell-based, luminescence, set 3, SAR follow-up (AID 488992); details: CHO-K1 AGTRL-1 PathHunter beta-arrestin
Summary of the method: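 test system = CHO-K1 APJ beta-arrestin complementation cells | also added = apelin-13, 10 nM final | doses = test compounds as dose-response series | timing = overnight cell seeding, 90 min compound-agonist exposure at 25 °C | detection = luminescence from beta-gal complementation, read 60 min after detection reagent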

Sequence of Apelin receptor (Homo sapiens) (P35414 whole entry, looked up): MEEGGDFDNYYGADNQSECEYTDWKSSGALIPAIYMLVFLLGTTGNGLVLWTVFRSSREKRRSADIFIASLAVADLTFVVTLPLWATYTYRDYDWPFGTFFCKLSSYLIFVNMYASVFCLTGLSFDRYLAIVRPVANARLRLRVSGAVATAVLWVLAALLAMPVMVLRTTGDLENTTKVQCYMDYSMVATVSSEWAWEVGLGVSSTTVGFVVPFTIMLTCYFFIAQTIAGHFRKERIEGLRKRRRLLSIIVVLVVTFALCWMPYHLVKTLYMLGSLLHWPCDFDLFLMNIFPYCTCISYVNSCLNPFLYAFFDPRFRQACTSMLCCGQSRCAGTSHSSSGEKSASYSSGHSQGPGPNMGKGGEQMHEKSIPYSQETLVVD

`Cc1ccnc(SCc2cc(=O)c(OCc3ccc(Cl)c([N+](=O)[O-])c3)co2)n1` was tested. Which IC50 did it give?
The IC50 was > 79 µM (inactive).

For `COc1cc(CSc2nc(C)cc(C)n2)ccc1OC(=O)c1cccnc1`, which IC50 is on record?
Its IC50 is > 79 µM (inactive).

`Cc1ccnc(SCc2cc(=O)c(OC(=O)C(C)(C)C)co2)n1` was tested. Which IC50 did it give?
The IC50 was > 79 µM (inactive).

How did the IC50 turn out when `Cc1ccnc(SCc2cc(=O)c(OC(=O)C(C)C)co2)n1` was run?
Its IC50 is > 79 µM (inactive).

Which IC50 does the source give for `Cc1ccnc(SCc2cc(=O)c(OC(=O)c3ccc([N+](=O)[O-])o3)co2)n1` here?
The IC50 was > 79 µM (inactive).

With `Cc1ccnc(SCc2cc(=O)c(OC(=O)c3ccno3)co2)n1` as the molecule, how does the IC50 read?
Its IC50 is > 79 µM (inactive).

With `O=C(Nc1ccc(CSc2ncccn2)cc1)c1ccccc1` as the molecule, how does the IC50 read?
Its IC50 is > 79 µM (inactive).

Which IC50 does the source give for `COc1cc(CSc2nc(C)cc(C)n2)ccc1OC(=O)c1ccccc1` here?
The IC50 was > 79 µM (inactive).

How did the IC50 turn out when `COc1cc(CSc2nc(C)cc(C)n2)ccc1OC(=O)c1ccc([N+](=O)[O-])cc1` was run?
Its IC50 is > 79 µM (inactive).

`CC(=O)Oc1coc(CSc2nccc(C)n2)cc1=O` was tested. Which IC50 did it give?
Its IC50 is > 79 µM (inactive).
